NadD inh: blocks S. aureus nicotinate mononucleotide adenylyltransferase; hit rate 0.78% among 360,000; AID 602399; purified NadD enzyme, colorimetric absorbance read-out; inhibition, % at 20 µM; in the data active = inhibition above about 26%
Scp-1 inhibitor: inhibitors of human Scp-1 phosphatase; inhibition, % at 20 µM; hit rate 0.88% among 340,000; Q9GZU7; Recombinant Scp1, phosphopeptide, malachite green phosphate absorbance;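 active = inhibition above about 50% at 20 µM, limit read from the data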
Target sequence (Q9GZU7 76-261 limits assumed): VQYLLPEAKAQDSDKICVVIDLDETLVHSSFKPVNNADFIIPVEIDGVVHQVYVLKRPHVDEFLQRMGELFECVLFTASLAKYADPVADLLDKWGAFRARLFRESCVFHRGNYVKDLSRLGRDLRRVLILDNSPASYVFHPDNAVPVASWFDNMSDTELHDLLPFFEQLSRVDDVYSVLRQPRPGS
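assay system = SCP-1 phosphatase catalytic domain, residues 76-261 | buffer or medium = 50 mM Tris acetate pH 5.5, 0.005% Tween-20, 10 mM MgCl2 | incubation = enzyme reaction 45 min at room temperature, colour 5 min, stabilisation 30 min | signal = Phosphate-binding colour reagent, absorbance read at 630 nm | measure = % inhibition at 20 µM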
SUMO1-SIM PPI: SUMO1-SIM interaction modulation; P63165; inhibition, % at 20 µM; SUMO1 binding to a labelled peptide, TR-FRET, 1 h; hit rate 0.33% among 360,000; AID 602429; in the data active = inhibition above about 37%
Target sequence (P63165 whole entry, looked up): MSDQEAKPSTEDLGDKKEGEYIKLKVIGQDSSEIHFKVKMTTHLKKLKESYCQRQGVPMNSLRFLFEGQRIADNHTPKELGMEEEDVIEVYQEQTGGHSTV
LMPTP block: blocks human LMPTP phosphatase | P24666 | recombinant LMPTP-A, OMFP fluorogenic substrate, fluorescence intensity | inhibition, % at 20 µM | hit rate 0.22% among 360,000;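 active = compounds that cut the enzyme signal by at least half of the control window in the single-dose screen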
Target sequence (P24666 whole entry, looked up): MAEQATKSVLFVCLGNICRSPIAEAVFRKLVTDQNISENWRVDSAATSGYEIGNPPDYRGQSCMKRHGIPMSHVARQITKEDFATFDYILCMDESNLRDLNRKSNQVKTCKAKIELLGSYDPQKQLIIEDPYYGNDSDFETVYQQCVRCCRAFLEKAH
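Test system: LMPTP-A phosphatase enzyme; input: 0.625 nM LMPTP-A final; reagent: OMFP substrate, 400 µM final; compound dosing: 20 µM single dose, 3% DMSO; incubation: 50 min dark incubation at room temperature; measured by: endpoint fluorescence intensity from OMFP dephosphorylation; measure: % inhibition relative to no-enzyme and uninhibited control wells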
DNMT1 block: inhibitors of human DNMT1; inhibition (reported as % activation of signal), % at 10 µM; DNMT1 molecular beacon, Hinp1I cleavage, fluorescence; hit rate 0.83% among 360,000; P26358; AID 588458; in the data active = inhibition above about 50%
STEP block: inhibitors of human striatal-enriched phosphatase STEP | P54829 | recombinant STEP, OMFP fluorogenic substrate, fluorescence | inhibition, % at 20 µM | hit rate 0.25% among 360,000;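 active = inhibition at 20 µM, scaled per plate between control wells, above about 37%, limit read from the data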
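Test system: STEP tyrosine phosphatase / Reagent: OMFP at 25 µM / Doses: 20 µM, 1% DMSO / Read-out: percent inhibition scaled to no-enzyme and uninhibited-enzyme controls, plate-pattern corrected / Detection: FITC-channel fluorescence of OMFP product / Medium: Bis-Tris buffer pH 6.0, 2.5 mM DTT, 0.005% Tween 20 / Schedule: 20 min at room temperature, dark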
Hits are given with their value. Compounds with a hit are over-represented: about 2.4% of the library has one in this group of screens.

Results for O=C(O)c1cnn(-c2ccccc2)c1-c1ccncc1 ?
NadD inh: inactive; Scp-1 inhibitor: inactive; SUMO1-SIM PPI: inactive; LMPTP block: inactive; DNMT1 block: inactive; STEP block: inactive

How did COc1ccc(-c2noc3c2-c2nc(-c4ccccc4Cl)sc2CC3)cc1 do in these assays?
NadD inh: inactive; Scp-1 inhibitor: inactive; SUMO1-SIM PPI: inactive; LMPTP block: inactive; DNMT1 block: inactive; STEP block: inactive

What do the screens show for `O=c1c2sc3nc(N4CCOCC4)c4c(c3c2ncn1-c1ccccc1)CCCC4`?
NadD inh: inactive; Scp-1 inhibitor: inactive; SUMO1-SIM PPI: inactive; LMPTP block: inactive; DNMT1 block: inactive; STEP block: inactive

Results for CCN(CC(=O)N1CCCCCC1)S(=O)(=O)c1ccc(Cl)cc1 ?
NadD inh: inactive; Scp-1 inhibitor: inactive; SUMO1-SIM PPI: inactive; LMPTP block: inactive; DNMT1 block: inactive; STEP block: inactive

Results for O=C(Oc1nsnc1N1CCOCC1)N(c1ccccc1)c1ccccc1 ?
NadD inh: inactive; Scp-1 inhibitor: inactive; SUMO1-SIM PPI: inactive; LMPTP block: inactive; DNMT1 block: inactive; STEP block: inactive

What do the screens show for `C/C(=N\NC(=O)c1cc(-c2cccc([N+](=O)[O-])c2)n[nH]1)c1ccc(F)cc1`?
NadD inh: inactive; Scp-1 inhibitor: inactive; SUMO1-SIM PPI: inactive; LMPTP block: inactive; DNMT1 block: inactive; STEP block: inactive

Results for COc1cccc(COc2ncnc3sccc23)c1 ?
NadD inh: inactive; Scp-1 inhibitor: inactive; SUMO1-SIM PPI: inactive; LMPTP block: inactive; DNMT1 block: inactive; STEP block: inactive

What do the screens show for `CC(C)C[C@@H](CNCC(=O)[C@H](Cc1ccccc1)NC(=O)c1[nH]cnc1C(=O)N[C@H](CN)CC(C)C)NC(=O)c1nc[nH]c1C(=O)N[C@@H](CC(=O)O)C(=O)O`?
NadD inh: inactive; Scp-1 inhibitor: inactive; SUMO1-SIM PPI: 47; LMPTP block: inactive; DNMT1 block: inactive; STEP block: inactive

What do the screens show for `COC(=O)/C=C1\SC(=NC(=O)c2ccc(-c3ccccc3)cc2)NC1=O`?
NadD inh: 31; Scp-1 inhibitor: inactive; SUMO1-SIM PPI: inactive; LMPTP block: inactive; DNMT1 block: inactive; STEP block: inactive

What do the screens show for `CC1(C)Cc2c(C#N)c(N3CCN(C(=O)c4ccco4)CC3)nc(-c3ccco3)c2CS1`?
NadD inh: inactive; Scp-1 inhibitor: 56; SUMO1-SIM PPI: inactive; LMPTP block: inactive; DNMT1 block: inactive; STEP block: inactive

How did NC(=O)N/N=C/c1ccc(-c2ccc(S(=O)(=O)Nc3ncccn3)cc2)o1 do in these assays?
NadD inh: inactive; Scp-1 inhibitor: inactive; SUMO1-SIM PPI: inactive; LMPTP block: inactive; DNMT1 block: inactive; STEP block: inactive

Results for CC(=O)O[C@]1(C(C)=O)CC[C@H]2[C@@H]3C=C(C)C4=CC(=O)CC[C@@H]4[C@H]3CC[C@@]21C ?
NadD inh: inactive; Scp-1 inhibitor: inactive; SUMO1-SIM PPI: inactive; LMPTP block: inactive; DNMT1 block: inactive; STEP block: inactive

How did C[C@H]1[C@H](C)CC[C@]2(C(=O)O)CC[C@]3(C)C(=CC[C@@H]4[C@@]5(C)CC[C@H](O)C(C)(C)[C@@H]5CC[C@]43C)[C@H]12 do in these assays?
NadD inh: 47; Scp-1 inhibitor: inactive; SUMO1-SIM PPI: inactive; LMPTP block: inactive; DNMT1 block: inactive; STEP block: inactive

What do the screens show for `CC(=O)OC(C#CCN1CCOCC1)c1ccccc1` (centres undefined)?
NadD inh: inactive; Scp-1 inhibitor: inactive; SUMO1-SIM PPI: inactive; LMPTP block: inactive; DNMT1 block: inactive; STEP block: inactive

Results for O=C(/C=C/c1ccc(Br)o1)OCc1nc2ccsc2c(=O)[nH]1 ?
NadD inh: 53; Scp-1 inhibitor: 86; SUMO1-SIM PPI: 120; LMPTP block: 76; DNMT1 block: 104; STEP block: 89

What do the screens show for `Cc1cccc(OCc2occc2C(=O)Nc2cccc(-n3cnnn3)c2)c1`?
NadD inh: inactive; Scp-1 inhibitor: inactive; SUMO1-SIM PPI: inactive; LMPTP block: inactive; DNMT1 block: inactive; STEP block: inactive

Results for Cc1ccc(NC(=O)Cn2c(O)c(N=NC(=O)c3cc4ccccc4cc3O)c3ccccc32)cc1 ?
NadD inh: 46; Scp-1 inhibitor: inactive; SUMO1-SIM PPI: inactive; LMPTP block: inactive; DNMT1 block: inactive; STEP block: inactive

How did Cc1ccc2c(c1)c(/C=C/c1cc[n+](C)cc1)c(C)n2C do in these assays?
NadD inh: inactive; Scp-1 inhibitor: 54; SUMO1-SIM PPI: inactive; LMPTP block: inactive; DNMT1 block: inactive; STEP block: inactive

Results for O=c1c2ccccc2sn1-c1ccc(F)cc1 ?
NadD inh: inactive; Scp-1 inhibitor: 81; SUMO1-SIM PPI: inactive; LMPTP block: inactive; DNMT1 block: inactive; STEP block: inactive

What do the screens show for `COc1cc(/C=C2\SC(=S)N(NS(=O)(=O)c3ccccc3)C2=O)ccc1O`?
NadD inh: inactive; Scp-1 inhibitor: 60; SUMO1-SIM PPI: inactive; LMPTP block: inactive; DNMT1 block: inactive; STEP block: inactive

What do the screens show for `COc1ccc(C2=CC3=C(Br)C(=O)C(C)(OC(=O)c4cccs4)C(=O)C3=CO2)cc1` (centres undefined)?
NadD inh: inactive; Scp-1 inhibitor: inactive; SUMO1-SIM PPI: 44.0; LMPTP block: inactive; DNMT1 block: inactive; STEP block: inactive

Results for Cc1ccc(/C=C2\SC(=S)N(CCC(=O)NNC(=O)c3ccccc3O)C2=O)cc1 ?
NadD inh: 38; Scp-1 inhibitor: inactive; SUMO1-SIM PPI: inactive; LMPTP block: inactive; DNMT1 block: inactive; STEP block: inactive

What do the screens show for `COc1ccc(/C=N/NC(=O)CCn2cnc(-c3ccccc3)c2-c2ccccc2)cc1`?
NadD inh: inactive; Scp-1 inhibitor: inactive; SUMO1-SIM PPI: inactive; LMPTP block: inactive; DNMT1 block: inactive; STEP block: 118

How did O=c1c2sccc2nc(SCc2ccc([N+](=O)[O-])cc2)n1Cc1ccccn1 do in these assays?
NadD inh: inactive; Scp-1 inhibitor: inactive; SUMO1-SIM PPI: inactive; LMPTP block: inactive; DNMT1 block: inactive; STEP block: inactive

What do the screens show for `COc1cc(N2C(=O)CSC23C(=O)Nc2ccccc23)cc(OC)c1OC` (centres undefined)?
NadD inh: inactive; Scp-1 inhibitor: inactive; SUMO1-SIM PPI: inactive; LMPTP block: inactive; DNMT1 block: inactive; STEP block: inactive

How did COc1ccccc1CNC(=O)c1nnc(Cc2ccc(Cl)cc2)o1 do in these assays?
NadD inh: inactive; Scp-1 inhibitor: inactive; SUMO1-SIM PPI: inactive; LMPTP block: inactive; DNMT1 block: inactive; STEP block: inactive

What do the screens show for `COC(=O)c1cc(CN2C(=O)c3ccccc3C2=O)c(O)c([N+](=O)[O-])c1`?
NadD inh: inactive; Scp-1 inhibitor: inactive; SUMO1-SIM PPI: inactive; LMPTP block: inactive; DNMT1 block: inactive; STEP block: inactive

What do the screens show for `Nc1c(C(=O)NCC2CCCO2)sc2nc3c(c(-c4ccco4)c12)CC/C3=C\c1ccco1` (centres undefined)?
NadD inh: 93.0; Scp-1 inhibitor: 80.7; SUMO1-SIM PPI: 68.9; LMPTP block: 69.7; DNMT1 block: 101.3; STEP block: 37.2

How did Cc1cc(C(C)(C)C)cc(C)c1Cn1c2[n+](c3ccc(C(F)(F)F)cc31)CCCCC2 do in these assays?
NadD inh: inactive; Scp-1 inhibitor: 66; SUMO1-SIM PPI: inactive; LMPTP block: inactive; DNMT1 block: inactive; STEP block: inactive

Source: PubChem
